How the values were obtained:
[1] = target: D(2) dopamine receptor (Homo sapiens, UniProt P14416); assay: Displacement of [3H]-raclopride from human D2L receptor expressed in HEK293 cell membranes after 1 hr by Microbeta scintillation counting method
[2] = target: T1, 5-hydroxytryptamine receptor 1A (Homo sapiens, UniProt P08908); assay: Displacement of [3H]-8-OH-DPAT from human 5HT1AR expressed in HEK293 cell membranes after 1 hr by Microbeta scintillation counting method
T1 sequence (P08908 whole entry): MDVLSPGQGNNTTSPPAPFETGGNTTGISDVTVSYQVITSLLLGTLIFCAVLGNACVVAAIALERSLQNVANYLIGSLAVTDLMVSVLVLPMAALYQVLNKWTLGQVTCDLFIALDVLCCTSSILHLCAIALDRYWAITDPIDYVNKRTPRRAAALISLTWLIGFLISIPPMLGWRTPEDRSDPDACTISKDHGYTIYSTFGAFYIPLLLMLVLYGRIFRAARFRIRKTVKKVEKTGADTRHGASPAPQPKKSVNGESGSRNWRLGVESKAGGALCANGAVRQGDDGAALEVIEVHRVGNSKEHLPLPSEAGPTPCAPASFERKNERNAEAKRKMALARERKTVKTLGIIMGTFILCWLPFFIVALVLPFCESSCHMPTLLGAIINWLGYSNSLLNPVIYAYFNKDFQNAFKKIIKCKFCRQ

[3] = target: 5-hydroxytryptamine receptor 7 (Homo sapiens, UniProt P34969); assay: Displacement of [3H]-5-CT from human 5HT7BR expressed in HEK293 cell membranes after 1 hr by Microbeta scintillation counting method
Chain of 5-hydroxytryptamine receptor 7 (P34969 whole entry): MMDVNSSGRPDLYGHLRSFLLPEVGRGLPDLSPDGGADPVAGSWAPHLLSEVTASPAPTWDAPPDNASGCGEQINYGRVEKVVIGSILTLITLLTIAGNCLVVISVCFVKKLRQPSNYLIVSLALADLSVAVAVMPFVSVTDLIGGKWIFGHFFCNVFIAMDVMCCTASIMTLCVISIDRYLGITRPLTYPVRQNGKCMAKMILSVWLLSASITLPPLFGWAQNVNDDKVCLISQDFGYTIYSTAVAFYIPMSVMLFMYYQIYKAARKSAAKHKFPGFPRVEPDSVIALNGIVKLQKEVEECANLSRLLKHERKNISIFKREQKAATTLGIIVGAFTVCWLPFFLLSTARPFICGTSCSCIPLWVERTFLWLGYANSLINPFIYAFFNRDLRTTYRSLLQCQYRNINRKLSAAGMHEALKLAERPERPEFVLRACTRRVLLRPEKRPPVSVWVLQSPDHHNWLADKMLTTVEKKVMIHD

[4] = target: T2, Adrenergic receptor alpha-1 (Rattus norvegicus, UniProt P15823+P23944+P43140); assay: Displacement of [3H]-prazosin from alpha1-adrenergic receptor in rat brain cortex after 30 mins by Microbeta scintillation counting method
T2 sequence (P15823 whole entry): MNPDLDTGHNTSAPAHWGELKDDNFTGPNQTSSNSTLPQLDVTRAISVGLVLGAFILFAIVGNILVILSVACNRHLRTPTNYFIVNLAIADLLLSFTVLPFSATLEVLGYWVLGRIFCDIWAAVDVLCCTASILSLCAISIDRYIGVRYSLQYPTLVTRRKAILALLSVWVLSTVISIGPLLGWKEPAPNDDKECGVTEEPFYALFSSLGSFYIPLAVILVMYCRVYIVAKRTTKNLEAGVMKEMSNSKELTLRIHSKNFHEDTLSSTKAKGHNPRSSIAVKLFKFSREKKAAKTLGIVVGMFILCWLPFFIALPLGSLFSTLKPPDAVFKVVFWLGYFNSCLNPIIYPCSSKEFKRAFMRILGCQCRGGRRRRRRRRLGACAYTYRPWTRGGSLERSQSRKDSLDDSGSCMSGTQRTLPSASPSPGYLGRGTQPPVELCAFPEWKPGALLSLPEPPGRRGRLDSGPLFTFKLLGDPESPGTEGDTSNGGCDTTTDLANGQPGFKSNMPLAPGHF
T2 sequence (P23944 whole entry): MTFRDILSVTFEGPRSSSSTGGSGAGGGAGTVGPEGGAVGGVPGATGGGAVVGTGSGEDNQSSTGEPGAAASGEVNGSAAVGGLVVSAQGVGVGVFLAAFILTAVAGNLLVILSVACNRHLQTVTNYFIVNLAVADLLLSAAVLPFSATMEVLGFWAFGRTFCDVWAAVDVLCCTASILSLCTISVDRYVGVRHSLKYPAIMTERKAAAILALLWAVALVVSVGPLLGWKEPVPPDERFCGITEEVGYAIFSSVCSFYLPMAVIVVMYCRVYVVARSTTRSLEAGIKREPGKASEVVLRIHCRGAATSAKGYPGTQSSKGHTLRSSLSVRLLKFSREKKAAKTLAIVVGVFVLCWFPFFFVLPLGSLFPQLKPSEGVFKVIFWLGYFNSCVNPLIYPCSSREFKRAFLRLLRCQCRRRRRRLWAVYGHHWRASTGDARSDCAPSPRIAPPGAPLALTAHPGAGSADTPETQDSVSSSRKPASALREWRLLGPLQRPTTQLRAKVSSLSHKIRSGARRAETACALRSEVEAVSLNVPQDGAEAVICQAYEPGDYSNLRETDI
T2 sequence (P43140 whole entry): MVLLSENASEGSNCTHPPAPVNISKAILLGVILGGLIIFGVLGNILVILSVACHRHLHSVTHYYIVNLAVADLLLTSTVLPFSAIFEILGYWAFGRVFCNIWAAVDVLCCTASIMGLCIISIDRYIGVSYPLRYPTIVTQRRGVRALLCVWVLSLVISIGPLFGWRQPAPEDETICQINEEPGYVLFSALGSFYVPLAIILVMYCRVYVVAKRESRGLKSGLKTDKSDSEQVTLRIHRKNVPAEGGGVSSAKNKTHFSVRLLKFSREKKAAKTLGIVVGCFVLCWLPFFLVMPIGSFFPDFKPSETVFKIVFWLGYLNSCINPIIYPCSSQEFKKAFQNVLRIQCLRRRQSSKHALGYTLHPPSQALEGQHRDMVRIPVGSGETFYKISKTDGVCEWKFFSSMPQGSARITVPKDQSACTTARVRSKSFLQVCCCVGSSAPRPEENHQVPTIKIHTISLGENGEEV

[5] = target: T3, Adrenergic receptor alpha-2 (Rattus norvegicus, UniProt P22086+P19328+P22909); assay: Displacement of [3H]-clonidine from alpha2-adrenergic receptor in rat brain cortex after 30 mins by Microbeta scintillation counting method
T3 sequence (P22086 whole entry): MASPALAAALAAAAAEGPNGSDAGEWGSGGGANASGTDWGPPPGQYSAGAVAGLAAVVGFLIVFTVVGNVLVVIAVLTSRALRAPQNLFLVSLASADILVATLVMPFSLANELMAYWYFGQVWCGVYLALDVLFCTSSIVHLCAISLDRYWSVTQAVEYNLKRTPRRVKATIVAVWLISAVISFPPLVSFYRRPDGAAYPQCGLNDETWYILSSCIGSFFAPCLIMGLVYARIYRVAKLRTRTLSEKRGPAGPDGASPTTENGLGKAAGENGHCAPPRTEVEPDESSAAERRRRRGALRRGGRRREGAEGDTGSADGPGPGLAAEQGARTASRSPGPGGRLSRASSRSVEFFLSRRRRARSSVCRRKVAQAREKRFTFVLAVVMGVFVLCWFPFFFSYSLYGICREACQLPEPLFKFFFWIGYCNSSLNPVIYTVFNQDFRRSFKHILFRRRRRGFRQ
T3 sequence (P19328 whole entry): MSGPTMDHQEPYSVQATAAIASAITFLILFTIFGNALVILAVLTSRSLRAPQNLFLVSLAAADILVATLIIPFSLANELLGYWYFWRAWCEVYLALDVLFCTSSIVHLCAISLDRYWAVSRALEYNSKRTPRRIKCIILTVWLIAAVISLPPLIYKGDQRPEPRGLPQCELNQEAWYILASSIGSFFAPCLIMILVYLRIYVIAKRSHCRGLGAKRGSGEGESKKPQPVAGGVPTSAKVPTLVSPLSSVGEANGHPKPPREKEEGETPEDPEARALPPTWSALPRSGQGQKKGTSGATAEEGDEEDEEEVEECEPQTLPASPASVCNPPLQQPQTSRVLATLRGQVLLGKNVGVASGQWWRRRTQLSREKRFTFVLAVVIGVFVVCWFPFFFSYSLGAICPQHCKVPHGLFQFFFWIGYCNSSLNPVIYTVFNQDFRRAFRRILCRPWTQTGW
T3 sequence (P22909 whole entry): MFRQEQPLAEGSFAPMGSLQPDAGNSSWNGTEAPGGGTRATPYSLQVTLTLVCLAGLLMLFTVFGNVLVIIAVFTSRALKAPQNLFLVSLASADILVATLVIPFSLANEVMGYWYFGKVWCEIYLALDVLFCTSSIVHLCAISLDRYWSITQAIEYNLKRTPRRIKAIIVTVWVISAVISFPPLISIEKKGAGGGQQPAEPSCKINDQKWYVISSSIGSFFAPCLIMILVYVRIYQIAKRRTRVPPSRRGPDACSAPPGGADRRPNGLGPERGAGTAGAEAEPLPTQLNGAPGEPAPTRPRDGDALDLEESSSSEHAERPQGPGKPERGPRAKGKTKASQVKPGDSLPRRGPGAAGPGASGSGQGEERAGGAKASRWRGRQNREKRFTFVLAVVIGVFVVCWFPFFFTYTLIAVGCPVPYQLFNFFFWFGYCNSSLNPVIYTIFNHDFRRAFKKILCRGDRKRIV

[6] = target: Beta-1 adrenergic receptor (Rattus norvegicus, UniProt P18090); assay: Displacement of [3H]-CGP-12177 from beta1-adrenergic receptor in rat brain cortex after 1 hr by Microbeta scintillation counting method
Chain of Beta-1 adrenergic receptor (P18090 whole entry): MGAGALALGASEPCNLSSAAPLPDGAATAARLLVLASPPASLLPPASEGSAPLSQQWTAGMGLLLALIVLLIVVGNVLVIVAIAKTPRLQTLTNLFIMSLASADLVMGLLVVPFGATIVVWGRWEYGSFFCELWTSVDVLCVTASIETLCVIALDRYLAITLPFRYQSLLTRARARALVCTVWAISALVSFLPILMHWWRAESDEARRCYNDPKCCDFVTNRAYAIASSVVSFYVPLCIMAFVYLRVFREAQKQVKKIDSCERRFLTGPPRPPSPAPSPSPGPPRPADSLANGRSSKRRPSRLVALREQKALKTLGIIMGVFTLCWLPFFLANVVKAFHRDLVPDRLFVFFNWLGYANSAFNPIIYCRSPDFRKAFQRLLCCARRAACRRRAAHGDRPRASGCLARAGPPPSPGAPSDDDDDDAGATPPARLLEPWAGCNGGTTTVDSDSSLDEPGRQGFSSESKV

[7] = test system: Mus musculus; assay: Antidepressant like activity in Swiss albino mouse assessed as immobility time at 5 mg/kg, ip administered 60 mins prior to test and measured last 4 mins of 6 mins test by forced swimming test (reference value: 159.78 to 183.56 secs); type: functional
[8] = test system: Mus musculus; assay: Antidepressant like activity in Swiss albino mouse assessed as immobility time at 10 mg/kg, ip administered 60 mins prior to test and measured last 4 mins of 6 mins test by forced swimming test (reference value: 159.78 to 183.56 secs); type: functional
[9] = test system: Mus musculus; assay: Antidepressant like activity in Swiss albino mouse assessed as immobility time at 20 mg/kg, ip administered 60 mins prior to test and measured last 4 mins of 6 mins test by forced swimming test (reference value: 159.78 to 183.56 secs); type: functional
[10] = test system: Mus musculus; assay: Anxiolytic-like activity in Swiss albino mouse assessed as number of punished crossings at 10 mg/kg, ip administered 60 mins prior to test and measured post 3 secs of electric shock by four-plate test (reference value: 3.8 to 4 /min); type: functional
[11] = test system: Mus musculus; assay: Anxiolytic-like activity in Swiss albino mouse assessed as number of punished crossings at 20 mg/kg, ip administered 60 mins prior to test and measured post 3 secs of electric shock by four-plate test (reference value: 3.8 to 4 /min); type: functional
[12] = test system: Mus musculus; assay: Anxiolytic-like activity in Swiss albino mouse assessed as number of punished crossings at 40 mg/kg, ip administered 60 mins prior to test and measured post 3 secs of electric shock by four-plate test (reference value: 3.8 to 4 /min); type: functional
[13] = test system: Mus musculus; assay: Antidepressant like activity in Swiss albino mouse assessed as decrease in immobility time at 20 mg/kg, ip administered 60 mins prior to test and measured last 4 mins of 6 mins test by forced swimming test relative to control; type: functional; parameters: scale not given: the % may be the effect or the level left
[14] = test system: Mus musculus; assay: Effect on spontaneous locomotor activity in Swiss albino mouse at 20 mg/kg, ip administered 60 mins prior to test and measured for 3 to 6 mins; type: ADME, organism-based; settings: in vivo
Outline: (§1)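 Male Swiss Albino mice given compound or vehicle (1% Tween 80, 10 ml/kg) i.p. 60 min before test. Each mouse placed alone in a cage for 30 min habituation. Ambulation (photobeam channel crossings) then recorded over a 3–6 min session. Means ± SEM.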

[15] = species: Homo sapiens; assay: Selectivity ratio of Ki for human D2L receptor expressed in HEK293 cell membranes to Ki for human 5HT7BR expressed in HEK293 cell membranes; type: cell-based
Outline: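 Membranes from HEK293 cells stably expressing human 5-HT1A, 5-HT7b or D2L receptors. Buffers all 50 mM Tris HCl with 4 mM MgCl2 and 0.1% ascorbate. 5-HT1A: 0.1 mM EDTA, 10 µM pargyline, 2.5 nM [3H]-8-OH-DPAT, room temperature. 5-HT7b: 10 µM pargyline, 0.8 nM [3H]-5-CT, 37°C. D2L: EDTA, NaCl, KCl, CaCl2, 2.5 nM [3H]-raclopride, 37°C. Incubation 1 h; nonspecific binding 10 µM 5-HT (haloperidol for D2L). Seven concentrations (10^-10–10^-4 M) in triplicate; filtration; Ki by Cheng-Prusoff; at least two experiments.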

[16] = test system: Mus musculus; assay: Anxiolytic-like activity in Swiss albino mouse assessed as number of punished crossings at 5 mg/kg, ip administered 60 mins prior to test and measured post 3 secs of electric shock by four-plate test (reference value: 3.8 to 4 /min); type: functional
[17] = test system: Mus musculus; assay: Effect on spontaneous locomotor activity in Swiss albino mouse at 10 mg/kg, ip administered 60 mins prior to test and measured for 3 to 6 mins; type: ADME, organism-based; settings: in vivo; outline: as §1

Chain of D(2) dopamine receptor (P14416 whole entry): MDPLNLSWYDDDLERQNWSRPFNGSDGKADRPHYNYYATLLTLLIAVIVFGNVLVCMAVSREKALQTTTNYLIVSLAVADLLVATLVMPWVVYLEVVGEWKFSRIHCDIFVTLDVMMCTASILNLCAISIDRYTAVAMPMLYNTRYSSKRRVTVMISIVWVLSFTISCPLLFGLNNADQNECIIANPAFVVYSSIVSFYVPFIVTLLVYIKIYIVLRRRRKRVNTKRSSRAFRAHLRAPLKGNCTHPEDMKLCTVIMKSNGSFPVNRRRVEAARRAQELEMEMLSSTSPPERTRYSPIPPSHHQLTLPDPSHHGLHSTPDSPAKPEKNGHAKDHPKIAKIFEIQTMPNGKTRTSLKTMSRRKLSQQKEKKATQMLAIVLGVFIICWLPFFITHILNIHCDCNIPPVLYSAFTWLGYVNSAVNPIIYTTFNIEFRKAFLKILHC

Row | Ki [1] [nM] | Ki [2] [nM] | Ki [3] [nM] | Ki [4] [nM] | Ki [5] [nM] | Ki [6] [nM] | SMILES | also measured
1 | 366 | 109 | 20 | 268 | > 10000 |  | COc1ccccc1N1CCN(CC(O)CN2C(=O)NC(C)(c3ccc(Cl)cc3)C2=O)CC1.Cl (racemic) | 
2 | 1690 | 585 | 12 | 278 |  | > 10000 | CC1(c2ccccc2)NC(=O)N(CC(O)CN2CCN(c3ccccc3C#N)CC2)C1=O.Cl (racemic) | Time [7]: 141.22 s; Time [8]: 134.57 s; Time [9]: 34.44 s; Activity [10]: 3.3 min⁻¹; Activity [11]: 4.9 min⁻¹; Activity [12]: 5.2 min⁻¹; Activity [13]: 80%; Activity [14]: Non-Toxic; Ratio Ki [15]: 140 to 190
3 | 534 | 341 | 1200 |  |  |  | N#Cc1ccccc1N1CCN(CC(O)CN2C(=O)NC(c3ccccc3)(c3ccccc3)C2=O)CC1 (racemic) | 
4 | 601 | 99 | 8 | 530 | > 10000 |  | CC1(c2ccc(Cl)cc2)NC(=O)N(CC(O)CN2CCN(C(c3ccccc3)c3ccccc3)CC2)C1=O.Cl (racemic) | 
5 | 1030 | 421 | 10 | 308 |  | > 10000 | COc1ccccc1N1CCN(CC(O)CN2C(=O)NC(C)(c3ccccc3)C2=O)CC1.Cl (racemic) | Time [7]: 182.89 s; Time [8]: 121.38 s; Time [9]: 66.11 s; Activity [16]: 3 min⁻¹; Activity [10]: 4.7 min⁻¹; Activity [11]: 4.3 min⁻¹; Activity [17]: Non-Toxic; Activity [14]: Non-Toxic
6 | 497 | 197 | 566 |  |  |  | COc1ccccc1N1CCN(CC(O)CN2C(=O)NC(c3ccccc3)(c3ccccc3)C2=O)CC1 (racemic) | 
7 |  | 219 |  |  |  |  | COc1ccc(C2(C)NC(=O)N(CC(O)CN3CCN(c4ccccc4C#N)CC3)C2=O)cc1 (racemic) | 
8 | 876 | 184 | 50 |  |  |  | COc1ccccc1N1CCN(CC(O)CN2C(=O)NC(C)(c3ccc(C)cc3)C2=O)CC1 (racemic) | 
9 | 303 | 190 | 6 | 500 | > 5000 | > 10000 | CCOc1ccccc1N1CCN(CC(O)CN2C(=O)NC(C)(c3ccccc3)C2=O)CC1.Cl (racemic) | 

— ChEMBL document CHEMBL4145534, “Computer-aided insights into receptor-ligand interaction for novel 5-arylhydantoin derivatives as serotonin 5-HT7 receptor agents with antidepressant activity” (Eur J Med Chem, 2018)
